In brackets after ≈: the same amount, converted by molar mass. Activity calls are given as the source filed them. The calls are words filed in the database; no cut-off is given here.
Tests used:
[1] = test system: Enterovirus C; assay: Minimum drug concentration at which 99% of the polio virus is inhibited; type: functional
How it was run: (§1)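 Poliovirus type 1 Brunhilde 1A/S3 in Vero monolayers. Serial 10-fold virus dilutions adsorbed 1 h at 37 °C, then serial 2-fold compound dilutions were added. Incubated at 37 °C and scored for CPE by light microscopy, with a 3-day readout. Titer reduction is control/treated TCD50/mL. ED99 is the minimum concentration inhibiting 99% of virus. Virus, cell and compound controls were included.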

[2] = Therapeutic Index measured as the ratio of CyD50 (rhino) / ED99 (rhino) values.; details: read-out: Therapeutic index 99
How it was run: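 TI99 = CyD50/ED99 for rhinovirus 15. ED99 came from end-point titration in human skin fibroblasts at 33 °C over 7 days. CyD50 came from fibroblast growth: 10⁶ cells were given serial 2-fold compound dilutions in quadruplicate for 6 days at 37 °C, then counted and reseeded, repeated five times. Generation time was calculated per concentration.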

[3] = test system: Enterovirus C; assay: Minimal dose which produces titer reduction at 10 ug/mL (mD RF10e3); type: functional
[4] = test system: Enterovirus C; assay: The ratio of the poliovirus viral titer of the virus control (reduction factor) to the viral titer in the presence of the maximal non-toxic dose (RF MNTD); type: functional; how it was run: as §1
[5] = test system: Human rhinovirus sp.; assay: Cytotoxic dose at which 50% growth of normal cells is inhibited against rhino virus infection.; type: functional
How it was run: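 Human skin fibroblasts, 10⁶ cells per flask, given serial 2-fold dilutions in quadruplicate in M-199 with 6% newborn calf serum and held 6 days at 37 °C. Cells were trypsinized, counted in a chamber and reseeded with compound over five repeat cycles. CyD50 = lowest concentration at least doubling cell generation time relative to untreated control.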

[6] = test system: Human rhinovirus sp.; assay: Minimum drug concentration at which 99% of the rhino virus is inhibited.; type: functional
How it was run: (§2)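 End-point titration with rhinovirus type 15 on human skin fibroblast monolayers. Cells were infected with serial 10-fold virus dilutions and allowed 1 h adsorption at 37 °C. Serial 2-fold compound dilutions were then added and plates incubated at 33 °C. CPE was read daily by light microscopy for at least 1 week, titres as TCD50/mL. ED99 = minimum concentration inhibiting 99% of virus.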

[7] = test system: Enterovirus C; assay: Maximal non-toxic dose (MNTD) that shows antiviral activity.; type: functional
How it was run: (§3)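 End-point titration. Poliovirus type 1 Brunhilde was run in Vero cells at 37 °C with a 3-day read. Rhinovirus 15 was run in human skin fibroblasts at 33 °C with a 7-day read. Monolayers got serial 10-fold virus dilutions and adsorbed 1 h at 37 °C, then serial 2-fold compound dilutions (DMSO stock in maintenance medium). CPE was read by light microscopy. RF = control titer (TCD50/mL) / titer at maximal nontoxic dose.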

[8] = Therapeutic Index measured as the ratio of CyD50(polio) / ED99(polio) values; type: organism-based; details: enterovirus c; read-out: Therapeutic index 99
How it was run: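 TI99 = CyD50/ED99 for poliovirus. ED99 came from end-point titration in Vero cells at 37 °C over 3 days. CyD50 came from Vero cell growth: 10⁶ cells were given serial 2-fold compound dilutions in quadruplicate for 6 days at 37 °C, then trypsinized, counted and reseeded, repeated five times. Generation time was calculated per concentration.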

[9] = Cytotoxic dose at which 50% growth of normal cells is inhibited; type: cell-based; details: chlorocebus sabaeus, Vero cells; read-out: CyD50
How it was run: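 Cell-growth cytotoxicity in Vero cells or human skin fibroblasts. Serial 2-fold dilutions in M-199 with 6% newborn calf serum were added in quadruplicate to 10⁶ cells and held 6 days at 37 °C. Cells were trypsinized, counted and reseeded with compound, repeated five times. Generation time was calculated per concentration. CyD50 = lowest concentration at least doubling generation time versus untreated cells.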

[10] = test system: Enterovirus C; assay: Minimum drug concentration at which 99% of the polio virus is inhibited; NA= not active; type: functional, organism-based; how it was run: as §1
[11] = test system: Enterovirus C; assay: Minimum drug concentration at which 99% of the polio virus is inhibited; NA= Not active; type: functional, organism-based; how it was run: as §1
[12] = test system: Human rhinovirus sp.; assay: Minimum drug concentration at which 99% of the rhino virus is inhibited; NA= not active; type: functional, organism-based; how it was run: as §2
[13] = test system: Human rhinovirus sp.; assay: Antirhinovirus activity against rhinovirus serotype 41 which were grown on Ohio HeLa cells; type: functional
[14] = test system: Human rhinovirus sp.; assay: Antirhinovirus activity against rhinovirus serotype 59 which were grown on Ohio HeLa cells; type: functional
[15] = test system: Human rhinovirus sp.; assay: Antirhinovirus activity against rhinovirus serotype 14 which were grown on Ohio HeLa cells; type: functional
[16] = test system: Human rhinovirus sp.; assay: Antirhinovirus activity against rhinovirus serotype 39 which were grown on Ohio HeLa cells; type: functional
[17] = test system: Human rhinovirus sp.; assay: Antirhinovirus activity against rhinovirus serotype 63 which were grown on Ohio HeLa cells; type: functional
[18] = test system: Human rhinovirus sp.; assay: Antirhinovirus activity against rhinovirus serotype 70 which were grown on Ohio HeLa cells; type: functional
[19] = test system: Human rhinovirus sp.; assay: Antirhinovirus activity against rhinovirus serotype 15 which were grown on Ohio HeLa cells; type: functional
[20] = test system: Human rhinovirus sp.; assay: Antirhinovirus activity against rhinovirus serotype 2 which were grown on Ohio HeLa cells; type: functional
[21] = test system: Human rhinovirus sp.; assay: Antirhinovirus activity against rhinovirus serotype 9 which were grown on Ohio HeLa cells; type: functional
[22] = test system: Human rhinovirus sp.; assay: Antirhinovirus activity against rhinovirus serotype 89 which were grown on Ohio HeLa cells; type: functional
[23] = test system: Human rhinovirus sp.; assay: Antirhinovirus activity against rhinovirus serotype 85 which were grown on Ohio HeLa cells; type: functional
[24] = test system: Human rhinovirus sp.; assay: Antirhinovirus activity against rhinovirus serotype 29 which were grown on Ohio HeLa cells; type: functional
[25] = species: Rattus norvegicus; assay: Mutagenicity evaluated by calculating number of revertants using Salmonella Typhimurium strain TA 98 (0.25 mg/plate) without S9 mix from rat liver; type: functional
How it was run: (§4)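 Ames plate incorporation assay with Salmonella typhimurium TA98 or TA100, without S9, at 0.25 mg/plate. Revertants per plate were counted on duplicate plates per dose. Quercetin was the standard mutagen.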

[26] = species: Rattus norvegicus; assay: Mutagenicity evaluated by calculating number of revertants using Salmonella Typhimurium strain TA 100 (0.25 mg/plate) without S9 mix from rat liver according to the plate incorporation assay.; type: functional; how it was run: as §4
[27] = test system: Enterovirus C; assay: The ratio of the viral titer of the virus control (reduction factor) to the viral titer in the presence of the maximal non-toxic dose (RF MNTD) of the compound; type: functional; how it was run: as §3

Compound	ED99 [1]	selectivity ratio [2]	Minimal dose [3]	Reduction factor [4]	CyD50 [5]	ED99 [6]	Max non-toxic dose [7]	selectivity ratio [8]	CC50 [9]	also measured
COc1cc(O)c2c(=O)c(OC)c(-c3ccc(O)cc3)oc2c1OC	0.25 µg/mL	> 200	0.3 µg/mL	1000000	>100 µg/mL	0.5 µg/mL	25 µg/mL	400	> 100 µg/mL	
COc1cc(OC)c2c(=O)c(OC)c(-c3ccc(O)cc3)oc2c1	10 µg/mL	5	5 µg/mL	100000	100 µg/mL	20 µg/mL	100 µg/mL	10	100 µg/mL (≈ 305 µM)	
COc1c(-c2ccc(Cl)cc2)oc2ccc(Cl)cc2c1=O				1			25 µg/mL		20 µg/mL (≈ 62.3 µM)	ED99 [10]: inactive
COc1c(-c2ccc(O)cc2)oc2cc(O)cc(C)c2c1=O	0.1 µg/mL	15	0.05 µg/mL	100000	15 µg/mL	1 µg/mL	10 µg/mL	150	15 µg/mL (≈ 50.3 µM)	
COc1c(-c2ccc(O)cc2)oc2cccc(O)c2c1=O	0.5 µg/mL	5	1.5 µg/mL	10000	5 µg/mL	1 µg/mL	5 µg/mL	50	25 µg/mL (≈ 87.9 µM)	
COc1c(-c2ccc(Cl)cc2)oc2cc(Cl)ccc2c1=O				1			25 µg/mL		20 µg/mL (≈ 62.3 µM)	ED99 [10]: inactive
COc1cc(-c2oc3cc(O)c(OC)c(O)c3c(=O)c2OC)ccc1O			1 µg/mL	10000			10 µg/mL		1 µg/mL (≈ 2.78 µM)	ED99 [11]: inactive
Cc1ccc2c(=O)c(OC(C)C)c(-c3ccc(O)cc3)oc2c1					2 µg/mL				2 µg/mL (≈ 6.44 µM)	ED99 [12]: inactive
N=C(N)N [GUANIDINE]										MIC50 [13]: 1000 µg/mL (≈ 16900 µM); MIC50 [14]: 350 µg/mL (≈ 5920 µM); MIC50 [15]: 7 µg/mL (≈ 118 µM); MIC50 [16]: 109 µg/mL (≈ 1850 µM); MIC50 [17]: 500 µg/mL (≈ 8460 µM); MIC50 [18]: 6 µg/mL (≈ 102 µM); MIC50 [19]: 438 µg/mL (≈ 7410 µM); MIC50 [20]: > 64 µg/mL; MIC50 [21]: 375 µg/mL (≈ 6350 µM); MIC50 [22]: 1000 µg/mL (≈ 16900 µM); MIC50 [23]: 750 µg/mL (≈ 12700 µM); MIC50 [24]: > 64 µg/mL
O=c1c(O)c(-c2ccc(O)c(O)c2)oc2cc(O)cc(O)c12 [QUERCETIN]										Revertants/plate [25]: 1100; Revertants/plate [26]: 589
COc1cc(O)c2c(=O)c(OC)c(-c3ccc(O)c(O)c3)oc2c1OC	0.2 µg/mL	10	0.5 µg/mL	100000	20 µg/mL	2 µg/mL	10 µg/mL	25	> 5 µg/mL	
COc1cc2oc(-c3ccc(O)cc3)c(OC)c(=O)c2c(O)c1OC [PENDULETIN]	0.2 µg/mL	1	0.1 µg/mL	1000000	10 µg/mL	10 µg/mL	100 µg/mL	500	100 µg/mL (≈ 290 µM)	
COc1cc(O)c2c(=O)c(OC)c(-c3ccc(O)cc3)oc2c1 [KUMATAKENIN]	0.3 µg/mL	40	0.3 µg/mL	1000000	100 µg/mL	2.5 µg/mL	100 µg/mL	333	100 µg/mL (≈ 318 µM)	
COc1c(-c2ccc(O)cc2)oc2ccc(N)cc2c1=O	5 µg/mL		10 µg/mL				10 µg/mL	2	10 µg/mL (≈ 35.3 µM)	Reduction factor [27]: 10000
COc1c(-c2ccc(O)cc2)oc2ccc([N+](=O)[O-])cc2c1=O							50 µg/mL		> 0.1 µg/mL	ED99 [11]: inactive
COc1ccc(-c2oc3cc(Cl)ccc3c(=O)c2OC)cc1				1			100 µg/mL		> 200 µg/mL	ED99 [10]: inactive
COc1c(-c2ccc(O)cc2)oc2cc(Cl)ccc2c1=O	7 µg/mL	4	20 µg/mL	10000	100 µg/mL	25 µg/mL	100 µg/mL	14.3	100 µg/mL (≈ 330 µM)	
COc1cc(C)c2c(=O)c(OC)c(-c3ccc(O)cc3)oc2c1	1 µg/mL	2	0.5 µg/mL	100000	50 µg/mL	25 µg/mL	25 µg/mL	50	50 µg/mL (≈ 160 µM)	MIC50 [13]: 0.375 µg/mL (≈ 1.2 µM); MIC50 [14]: 3 µg/mL (≈ 9.61 µM); MIC50 [15]: 10.8 µg/mL (≈ 34.6 µM); MIC50 [16]: 12 µg/mL (≈ 38.4 µM); MIC50 [18]: 5 µg/mL (≈ 16 µM); MIC50 [19]: 0.4 µg/mL (≈ 1.28 µM); MIC50 [20]: 2.4 µg/mL (≈ 7.68 µM); MIC50 [21]: 0.2 µg/mL (≈ 0.64 µM); MIC50 [22]: 0.2 µg/mL (≈ 0.64 µM); MIC50 [24]: 0.175 µg/mL (≈ 0.56 µM)
COc1ccc(-c2oc3ccc(Cl)cc3c(=O)c2OC)cc1				1			25 µg/mL		20 µg/mL (≈ 63.1 µM)	ED99 [10]: inactive
CCOc1c(-c2ccc(O)cc2)oc2cc(C)ccc2c1=O	>25 µg/mL			1	25 µg/mL		25 µg/mL	< 1	25 µg/mL (≈ 84.4 µM)	ED99 [12]: inactive
COc1c(-c2ccc(O)cc2)oc2cccc(OC)c2c1=O	10 µg/mL	10	5 µg/mL		150 µg/mL	15 µg/mL	10 µg/mL	15	150 µg/mL (≈ 503 µM)	
COc1ccc(-c2oc3c(OC)cccc3c(=O)c2OC)cc1				1			100 µg/mL		> 200 µg/mL	ED99 [11]: inactive
COc1c(-c2ccc(O)cc2)oc2cc(C)ccc2c1=O	2 µg/mL	1	4 µg/mL		25 µg/mL	25 µg/mL	25 µg/mL	12.5	25 µg/mL (≈ 88.6 µM)	
